The target in assay [1] is Histamine H4 receptor (Homo sapiens, UniProt Q9H3N8).
The target in assay [2] is D(2) dopamine receptor (Homo sapiens, UniProt P14416). Description: Displacement of [3H]N-methylspiperone from human D2 long receptor stably expressed in HEK293T cells co-expressing luciferase and CEK incubated for 140 mins by radioligand competition binding based assay. The assay is classed as cell-based. Background: In a radioligand displacement assay an active substance lowers the binding of a labelled ligand.

For assay [3], the target named is Beta-2 adrenergic receptor (Homo sapiens, UniProt P07550). Kind of assay: Displacement of [3H]CGP12177 from human beta-2 adrenergic receptor […] in HEK293T cell membrane incubated for 2 hrs by scintillation counting analysis. The assay is classed as cell membranes. The method, boiled down:
(§1)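 Membranes of transiently transfected HEK293T cells in 25 mM HEPES, 5 mM MgCl2, 1 mM EDTA, 0.01% BSA, pH 7.4. β1 at 2 μg/well, β2 at 4 μg/well, with 0.2 nM [3H]CGP12177. Nonspecific binding with 10 μM CGP12177. IC50 converted to Ki by Cheng–Prusoff.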

The target in assay [4] is Beta-1 adrenergic receptor (Homo sapiens, UniProt P08588). Description: Displacement of [3H]CGP12177 from human beta-1 adrenergic receptor […] in HEK293T cell membrane incubated for 2 hrs by scintillation counting analysis. The format is cell membranes. The method, boiled down: as §1
The target of assay [5] is T1, Alpha-1A adrenergic receptor (Homo sapiens, UniProt P35348).
T1 sequence (P35348 whole entry): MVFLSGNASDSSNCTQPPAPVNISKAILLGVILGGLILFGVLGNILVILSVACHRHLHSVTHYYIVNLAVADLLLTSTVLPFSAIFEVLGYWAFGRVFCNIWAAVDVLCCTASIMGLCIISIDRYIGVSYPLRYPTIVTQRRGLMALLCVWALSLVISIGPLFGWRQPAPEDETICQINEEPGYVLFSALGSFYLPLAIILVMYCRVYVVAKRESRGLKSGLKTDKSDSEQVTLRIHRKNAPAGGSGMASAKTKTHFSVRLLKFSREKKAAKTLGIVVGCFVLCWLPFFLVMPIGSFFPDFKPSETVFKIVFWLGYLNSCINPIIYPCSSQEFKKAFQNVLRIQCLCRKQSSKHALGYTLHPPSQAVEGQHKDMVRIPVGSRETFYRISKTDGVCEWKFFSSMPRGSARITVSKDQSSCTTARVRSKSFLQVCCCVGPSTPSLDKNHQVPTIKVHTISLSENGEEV
Kind of assay: Displacement of [3H]prazosin from human alpha-1A adrenergic receptor stably expressed in HEK293T cell membrane incubated for 2 hrs by scintillation counting analysis. The assay is classed as cell membranes.

Assay [6] addresses T2, D(4) dopamine receptor (Homo sapiens, UniProt P21917).
T2 sequence (P21917 whole entry): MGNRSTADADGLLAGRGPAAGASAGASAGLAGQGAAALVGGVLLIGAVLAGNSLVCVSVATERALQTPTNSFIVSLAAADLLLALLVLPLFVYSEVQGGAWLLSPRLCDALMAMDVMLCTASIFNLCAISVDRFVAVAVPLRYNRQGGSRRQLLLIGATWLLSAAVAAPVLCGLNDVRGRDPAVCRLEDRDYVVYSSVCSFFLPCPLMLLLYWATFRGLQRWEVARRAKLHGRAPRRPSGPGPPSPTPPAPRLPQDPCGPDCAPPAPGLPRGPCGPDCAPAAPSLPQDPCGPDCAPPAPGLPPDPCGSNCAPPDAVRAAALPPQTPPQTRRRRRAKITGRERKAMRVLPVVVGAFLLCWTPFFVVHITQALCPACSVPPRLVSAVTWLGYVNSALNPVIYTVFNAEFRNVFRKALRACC
Kind of assay: Displacement of [3H]N-methylspiperone from human D4.4 receptor stably expressed in HEK293T cells co-expressing ElucN-betaarr2 hD4.4R-ELuc incubated for 60 mins by scintillation counting analysis. The format is cell-based.

Assay [7] addresses T3, Muscarinic acetylcholine receptor M5 (Homo sapiens, UniProt P08912).
T3 sequence (P08912 whole entry): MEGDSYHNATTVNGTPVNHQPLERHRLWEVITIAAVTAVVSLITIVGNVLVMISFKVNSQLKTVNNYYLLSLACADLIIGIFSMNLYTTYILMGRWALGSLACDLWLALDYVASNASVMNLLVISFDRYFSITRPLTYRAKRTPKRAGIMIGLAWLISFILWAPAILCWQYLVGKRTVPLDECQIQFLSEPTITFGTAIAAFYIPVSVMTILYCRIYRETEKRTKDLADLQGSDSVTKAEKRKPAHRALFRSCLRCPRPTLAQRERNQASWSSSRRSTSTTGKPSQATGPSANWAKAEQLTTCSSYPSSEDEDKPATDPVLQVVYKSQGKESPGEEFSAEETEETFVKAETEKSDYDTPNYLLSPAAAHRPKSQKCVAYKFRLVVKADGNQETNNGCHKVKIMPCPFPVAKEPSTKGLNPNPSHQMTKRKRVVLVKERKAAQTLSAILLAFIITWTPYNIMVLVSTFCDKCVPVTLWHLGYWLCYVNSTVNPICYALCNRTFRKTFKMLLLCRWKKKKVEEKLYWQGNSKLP
Kind of assay: Displacement of [3H]N-methylscopolamine from human muscarinic acetylcholine M5 receptor stably expressed in CHO cells by radioligand competition binding based analysis. The format is cell-based. An outline of the steps:
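Whole CHO cells stably expressing hM1–hM5, competed against [3H]N-methylscopolamine. Kd/applied concentrations in nM: M1 0.17/0.2, M2 0.10/0.2, M3 0.12/0.2, M4 0.052/0.1, M5 0.20/0.3.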

Assay [8] deals with D(1B) dopamine receptor (Homo sapiens, UniProt P21918). Description: Displacement of [3H]SCH23390 from human D5 receptor stably expressed in HEK293T cells co-expressing luciferase and CEK incubated for 60 mins by scintillation counting analysis. The assay is classed as cell-based.
Assay [9] deals with T4, Histamine H2 receptor (Cavia porcellus, UniProt P47747). Description: Agonist activity at guinea pig histamine H2 receptor stably transfected in HEK293T cells co-expressing NlucN-mGs/gpH2R-NlucC by mini-G protein recruitment assay. The format is functional, cell-based.
Assay [10] has as its target T4, Histamine H2 receptor. Kind of assay: Agonist activity at histamine H2 receptor in spontaneous beating guinea pig right atrium assessed as increase in heart beat. The format is functional, tissue-based, Right cardiac atrium.

Sequence of Beta-1 adrenergic receptor (P08588 whole entry): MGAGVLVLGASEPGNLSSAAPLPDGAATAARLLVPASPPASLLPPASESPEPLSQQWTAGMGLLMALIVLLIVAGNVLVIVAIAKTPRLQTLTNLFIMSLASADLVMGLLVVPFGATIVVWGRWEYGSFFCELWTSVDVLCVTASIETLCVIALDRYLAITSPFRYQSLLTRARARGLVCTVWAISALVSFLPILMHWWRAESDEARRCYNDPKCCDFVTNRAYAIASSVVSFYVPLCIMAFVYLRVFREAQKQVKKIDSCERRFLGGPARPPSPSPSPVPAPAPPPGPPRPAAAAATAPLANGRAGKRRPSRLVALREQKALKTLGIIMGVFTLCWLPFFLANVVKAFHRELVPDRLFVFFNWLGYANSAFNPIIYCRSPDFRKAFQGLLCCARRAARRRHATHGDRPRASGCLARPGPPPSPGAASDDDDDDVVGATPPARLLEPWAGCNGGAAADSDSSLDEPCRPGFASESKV
T4 sequence (P47747 whole entry): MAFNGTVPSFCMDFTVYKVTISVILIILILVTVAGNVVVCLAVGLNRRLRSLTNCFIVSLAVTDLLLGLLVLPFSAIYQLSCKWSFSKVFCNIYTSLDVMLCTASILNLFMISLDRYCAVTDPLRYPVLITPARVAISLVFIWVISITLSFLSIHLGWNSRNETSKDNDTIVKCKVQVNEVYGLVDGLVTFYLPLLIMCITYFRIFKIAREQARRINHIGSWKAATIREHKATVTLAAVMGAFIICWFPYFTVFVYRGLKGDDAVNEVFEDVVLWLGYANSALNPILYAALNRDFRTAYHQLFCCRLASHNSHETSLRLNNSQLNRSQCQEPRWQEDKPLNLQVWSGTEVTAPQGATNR
Sequence of Beta-2 adrenergic receptor (P07550 whole entry): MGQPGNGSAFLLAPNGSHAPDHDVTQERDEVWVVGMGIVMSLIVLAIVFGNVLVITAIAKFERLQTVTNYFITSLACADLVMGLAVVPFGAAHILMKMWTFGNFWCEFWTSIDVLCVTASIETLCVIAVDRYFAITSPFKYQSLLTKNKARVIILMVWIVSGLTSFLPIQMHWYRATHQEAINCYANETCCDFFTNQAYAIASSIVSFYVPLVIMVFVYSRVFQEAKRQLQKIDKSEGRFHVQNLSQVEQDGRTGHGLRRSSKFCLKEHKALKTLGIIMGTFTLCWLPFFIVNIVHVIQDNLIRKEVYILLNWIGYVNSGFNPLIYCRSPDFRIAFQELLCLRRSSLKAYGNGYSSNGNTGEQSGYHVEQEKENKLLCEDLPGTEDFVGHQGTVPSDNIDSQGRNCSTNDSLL
Sequence of Histamine H4 receptor (Q9H3N8 whole entry): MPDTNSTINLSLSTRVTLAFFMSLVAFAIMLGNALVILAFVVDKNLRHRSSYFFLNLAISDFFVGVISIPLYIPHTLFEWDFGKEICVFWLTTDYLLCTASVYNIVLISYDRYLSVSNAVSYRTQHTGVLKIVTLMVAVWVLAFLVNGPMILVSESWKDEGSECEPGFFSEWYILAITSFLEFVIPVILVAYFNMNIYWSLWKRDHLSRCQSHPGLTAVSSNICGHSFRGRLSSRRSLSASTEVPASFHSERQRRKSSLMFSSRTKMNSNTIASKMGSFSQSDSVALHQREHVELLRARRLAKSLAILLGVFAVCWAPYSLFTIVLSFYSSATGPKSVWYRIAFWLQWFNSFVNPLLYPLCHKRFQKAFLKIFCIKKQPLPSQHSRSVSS
Sequence of D(1B) dopamine receptor (P21918 whole entry): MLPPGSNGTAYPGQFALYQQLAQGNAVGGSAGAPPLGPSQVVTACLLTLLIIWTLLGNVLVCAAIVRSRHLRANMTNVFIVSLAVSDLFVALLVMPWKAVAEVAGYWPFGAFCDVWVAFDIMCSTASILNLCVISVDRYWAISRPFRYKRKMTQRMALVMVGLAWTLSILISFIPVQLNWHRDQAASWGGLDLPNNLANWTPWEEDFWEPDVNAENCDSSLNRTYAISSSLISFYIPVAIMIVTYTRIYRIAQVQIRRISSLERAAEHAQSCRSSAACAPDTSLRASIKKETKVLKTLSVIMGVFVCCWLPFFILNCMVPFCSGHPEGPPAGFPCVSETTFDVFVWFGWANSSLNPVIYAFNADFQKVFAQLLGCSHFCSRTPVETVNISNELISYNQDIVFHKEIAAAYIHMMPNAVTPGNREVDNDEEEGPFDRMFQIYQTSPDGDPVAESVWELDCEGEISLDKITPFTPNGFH
Sequence of D(2) dopamine receptor (P14416 whole entry): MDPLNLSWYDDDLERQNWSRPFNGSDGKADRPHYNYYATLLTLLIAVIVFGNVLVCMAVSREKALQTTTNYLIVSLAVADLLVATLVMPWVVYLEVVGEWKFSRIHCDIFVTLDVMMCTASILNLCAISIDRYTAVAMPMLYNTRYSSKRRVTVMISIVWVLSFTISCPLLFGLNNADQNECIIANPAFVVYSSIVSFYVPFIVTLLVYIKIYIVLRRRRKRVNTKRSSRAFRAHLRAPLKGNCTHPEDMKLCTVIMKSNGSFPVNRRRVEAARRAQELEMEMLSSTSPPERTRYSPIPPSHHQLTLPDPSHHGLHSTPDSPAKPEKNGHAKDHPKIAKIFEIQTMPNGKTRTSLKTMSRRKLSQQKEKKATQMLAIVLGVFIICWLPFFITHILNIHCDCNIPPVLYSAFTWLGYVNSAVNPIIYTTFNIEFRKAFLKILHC

For orientation: Kd means a measure of binding affinity in units of concentration. By Ki is commonly meant a measure of affinity in units of concentration, obtained from inhibition or displacement. As a reminder, the pKi is the negative decadic logarithm of the Ki, by convention in mol/L. The low end stands for a high Ki, the high end for a low Ki. The term EC50 denotes the midpoint of the concentration-response curve. With `CCCCCNC(=O)/N=C(\N)NCCCc1nnc(N)s1.O=C(O)C(F)(F)F.O=C(O)C(F)(F)F`, the equilibrium dissociation constant (Kd) in assay [1] was 16 nM; in assay [3] it was 0.07 nM; in assay [4], 0.075 nM; in assay [5], 0.25 nM; in [6], 0.078 nM; in assay [7] it was 0.2 nM. The compound further yielded a Kd in assay [8] of 0.24 nM. Also, the Ki in assay [1] is over 10000 nM; in [2], 9550 nM. Also, the negative logarithm of the Ki (pKi) in [3] is 4.2; in assay [4], under 4; in assay [5], 5.45; in assay [6], 5.65; in assay [7] it was over 5; in assay [8] it was 4.46. Moreover, the EC50 in assay [9] was 4.37 nM; in assay [10] it was 5.62 nM.
As to `C[C@@H](NC(=O)/N=C(\N)NCCCc1ncn[nH]1)c1ccccc1`, the Kd in [1] is 16 nM; in assay [3], 0.07 nM; in [4] it was 0.075 nM; in assay [5] it was 0.25 nM; in [6], 0.078 nM; in assay [7] it was 0.2 nM. Further, the dissociation constant (Kd) in assay [8] came to 0.24 nM. In addition, the Ki in [1] and in assay [2] was over 10000 nM in each case. In addition, the pKi in [3] was 4.45; in [4] it was 4.31; in [5] it was 5.72; in [6], 5.18; in assay [7], under 5; in assay [8], 4.62. For the same compound, the EC50 in [9] is 16.2 nM; in [10], 38 nM.
For `CCCCCNC(=O)/N=C(\N)NCCCc1sc(N)nc1C`, the Kd in assay [3] came out at 0.07 nM; in [4], 0.075 nM; in assay [5], 0.25 nM; in assay [6] it was 0.078 nM; in [7], 0.2 nM; in [8] it was 0.24 nM. Further, the pKi is 4.93 in assay [3]; 4.66 in assay [4]; 5.69 in assay [5]; 6.96 in assay [6]; over 5 in [7]; 5.4 in assay [8].
In the case of `N/C(=N\C(=O)NCc1ccccc1)NCCCc1nnc(N)s1`, the equilibrium dissociation constant (Kd) in assay [1] amounted to 16 nM; in assay [3], 0.07 nM; in [4] it was 0.075 nM; in assay [5], 0.25 nM; in assay [6] it was 0.078 nM; in [7], 0.2 nM. The compound also yielded a Kd in assay [8] of 0.24 nM. The Ki was over 10000 nM in assay [1] and 6310 nM in [2]. Besides, the pKi in assay [3] is 4.4; in assay [4], under 4; in [5], 6.07; in [6], 6.17; in [7], over 5; in assay [8], 4.95. Besides, the values for the EC50 in assay [9] and in assay [10] were 2.19 nM and 1.32 nM, respectively.
